Compounds with a hit are over-represented: about 4.1% of the library has one in this group of screens.
TAG inh = reduces triacylglycerol accumulation in H9c2 cells; Nile Red lipid (TAG) fluorescence; cells loaded with 200 µM oleic acid; inhibition, % at 12.5 µM; hit rate 0.66% among 230,000; AID 651582;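 active means pattern-corrected inhibition of lipid staining of at least 50% with the nuclear-stain viability signal not falling by more than 50%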
Tb MetRS inh = Trypanosoma brucei MetRS inhibition. purified T. brucei MetRS, ATP depletion, Kinase-Glo luminescence. hit rate 0.4% among 360,000. inhibition, % at 11.9 µM;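 active means inhibition above a per-plate cutoff of the control wells' mean inhibition plus 3 SD, cut at about 5.5% in these data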
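Test system: purified T. brucei MetRS enzyme. Also added: ATP, methionine and E. coli bulk tRNA substrates. Compound: 11.9 µM single point. Schedule: 15 min enzyme-compound preincubation, 2 h reaction, 10 min detection, 25 °C. Signal: luciferase luminescence of residual ATP, Kinase-Glo. Evaluation: percent inhibition versus plate control medians. Controls: DMSO wells, low control.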
SMARCA2 act = activators of SMARCA2 function | hit rate 1% among 370,000 | MG213 cells, MMTV-luciferase reporter, dexamethasone, overnight | activation, % at 9.1 µM; in the data active means activation above about 7.8%
AHR act = activates the human aryl hydrocarbon receptor; activation, % at 5 µM; AHR-responsive luciferase reporter cells, luminescence; hit rate 2.5% among 320,000; P35869; in the data active means activation above about 47%
Target sequence (P35869 whole entry, looked up): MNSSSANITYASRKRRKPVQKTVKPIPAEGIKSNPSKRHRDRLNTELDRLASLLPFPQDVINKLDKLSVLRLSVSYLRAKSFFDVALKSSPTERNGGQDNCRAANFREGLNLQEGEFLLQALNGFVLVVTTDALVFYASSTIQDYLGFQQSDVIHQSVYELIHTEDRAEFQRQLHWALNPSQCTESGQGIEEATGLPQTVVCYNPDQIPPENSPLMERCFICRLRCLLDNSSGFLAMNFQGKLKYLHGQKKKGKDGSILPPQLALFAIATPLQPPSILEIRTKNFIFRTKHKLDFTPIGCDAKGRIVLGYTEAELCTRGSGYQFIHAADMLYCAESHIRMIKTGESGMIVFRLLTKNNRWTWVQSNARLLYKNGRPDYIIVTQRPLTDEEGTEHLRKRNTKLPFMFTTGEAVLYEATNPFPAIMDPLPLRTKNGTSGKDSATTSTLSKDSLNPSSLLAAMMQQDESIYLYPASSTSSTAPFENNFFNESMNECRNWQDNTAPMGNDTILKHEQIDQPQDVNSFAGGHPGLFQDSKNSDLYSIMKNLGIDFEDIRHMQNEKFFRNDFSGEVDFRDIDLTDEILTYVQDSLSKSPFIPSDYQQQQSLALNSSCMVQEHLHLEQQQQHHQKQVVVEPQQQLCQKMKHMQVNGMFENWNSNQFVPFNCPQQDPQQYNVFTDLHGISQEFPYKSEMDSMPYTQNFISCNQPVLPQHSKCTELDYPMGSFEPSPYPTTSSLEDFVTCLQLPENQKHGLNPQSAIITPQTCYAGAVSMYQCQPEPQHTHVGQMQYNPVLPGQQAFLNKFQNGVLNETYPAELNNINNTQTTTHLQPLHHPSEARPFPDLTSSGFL
Efflux pump mplx = antifungal efflux pump inhibition, Nile Red retention. S. cerevisiae Candida pump triplex. inhibition, % at 10 µM. hit rate 0.44% among 330,000. AID 485275;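 active means plate passing quality check with inhibition over a set limit, or well fluorescence over plate mean plus 4 SD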;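 further: Nile Red retained in pooled yeast measured as flow cytometry median fluorescence; higher means more Nile Red kept so more efflux inhibition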
Yeast cmpd fluor = flagged as fluorescent in efflux inhibitor counter-screen. shares compounds with Efflux pump mplx. S. cerevisiae AD/pABC3, compound fluorescence, flow cytometry. fluorescence ratio to DMSO, % at 10 µM. hit rate 4% among 1,700;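 active means fluorescence ratio to DMSO above its plate's cutoff, the plate mean ratio plus 5 SD, cut at about 210% in these data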;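 further: unstained yeast with no Nile Red so the signal is compound autofluorescence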
CaMdr1 efflux inh = inhibitors of Candida albicans Mdr1 efflux pump. shares compounds with Efflux pump mplx. S. cerevisiae AD/CaMDR1, Nile Red efflux, flow cytometry. inhibition, % at 10 µM. hit rate 1% among 1,700. AID 588518; in the data active means inhibition above about 26%;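 further: higher means more Nile Red retained so more efflux inhibition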
CaCdr2 efflux inh = blocks the Candida albicans Cdr2 efflux pump in yeast | shares compounds with Efflux pump mplx | S. cerevisiae AD/CaCDR2, Nile Red retention, flow cytometry | hit rate 4% among 1,700 | Nile Red retention ratio vs DMSO, % at 10 µM; in the data active means Nile Red retention ratio vs DMSO above about 190%;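 further: higher ratio means more blocking of Cdr2 efflux of the dye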
CaCdr1 efflux inh = blocks the Candida albicans Cdr1 efflux pump in yeast | shares compounds with Efflux pump mplx | S. cerevisiae AD/CaCDR1, Nile Red efflux, flow cytometry | inhibition, % at 10 µM | hit rate 1% among 1,700 | AID 588522;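 active means inhibition above the screen-wide mean plus twice its standard deviation, cut at about 32% in these data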
Numbers stand for hits; . = inactive; / = no result given.

SMILES | TAG inh | Tb MetRS inh | SMARCA2 act | AHR act | Efflux pump mplx | Yeast cmpd fluor | CaMdr1 efflux inh | CaCdr2 efflux inh | CaCdr1 efflux inh
CCn1ccc(C(=O)Nc2sc3c(c2C(=O)OC)CCC3)n1 | / | . | . | / | 0.6 | . | . | . | .
O=C(NC1CCCCN(Cc2cccc(F)c2)C1=O)c1ccc2ccccc2c1 (stereo unspecified) | / | / | . | / | / | / | / | / | /
CCO[C@@H]1OC(C(=O)NCc2nc3ccccc3[nH]2)=C[C@H](C2CC2)[C@H]1CCCO | . | . | . | . | . | / | / | / | /
CCC1=C(c2cc(OC)c(OC)c(OC)c2)C2(CCCC2)C(=O)O1 | / | . | . | . | 0.8 | . | . | . | .
CCN1C(=O)c2cccc3c(S(=O)(=O)N(C(=O)c4ccncc4)c4ccc(OC)cc4)ccc1c23 | / | . | . | . | . | / | / | / | /
CCCCCC1C/C(=N\O)C=C(C)C1C(=O)OC (stereo unspecified) | . | . | . | . | 1.5 | . | . | . | .
O=C(c1cc2nc(-c3cccs3)cc(C(F)(F)F)n2n1)N1CCCc2ccccc21 | . | . | . | . | 0.7 | . | . | . | .
Cc1ccc(CN2CCCCC(NC(=O)c3c(F)cccc3F)C2=O)cc1 (stereo unspecified) | / | / | . | / | / | / | / | / | /
O=C(Nc1ccc(C2=NCCN2)cc1)c1ccc(C(=O)Nc2ccc(C3=NCCN3)cc2)c([N+](=O)[O-])c1 | / | . | . | . | 1.1 | . | . | . | .
COc1cc(/C=C(\C#N)c2ccccn2)ccc1OCc1ccc(Cl)cc1 | / | . | . | . | 6.7 | . | . | . | .
CC(C)C[C@H]1COc2cc(Br)ccc2S(=O)(=O)N1Cc1cn(CCC2OCCO2)nn1 | / | / | . | / | / | / | / | / | /
COc1cc(SC)ccc1C(=O)Nc1nccs1 | . | . | . | 52 | 1.0 | . | . | . | .
C=CCNC(=O)NC(=O)COC(=O)/C(C#N)=C/c1cc(C)n(CC(C)C)c1C | / | . | . | . | 2.4 | . | . | . | .
COc1ccc(Cc2c(C3CCCCC3)nc3ccc(C)cn23)c(C)c1 | / | / | . | / | / | / | / | / | /
CCCCc1ccc(NC(=O)N[C@@H](CC(C)C)C(=O)O)cc1 | . | . | . | . | . | / | / | / | /
COc1cccc(-c2nnc(SC(C(=O)c3c[nH]c4ccccc34)c3ccccc3)n2C)c1 (stereo unspecified) | . | . | . | . | 0.8 | . | . | . | .
CCOC(=O)c1ccc(Nc2cc(C)nc(-c3ccccc3)n2)cc1 | / | . | . | . | 30.7 | . | . | . | .
COc1ccc(/C=C/c2ccc3cccc(O)c3n2)cc1Br | / | . | . | . | . | / | / | / | /
CCCC(=O)N1CCC[C@]2(CC[C@@H](CCC#N)O2)C1 | / | / | . | / | / | / | / | / | /
NC(=S)N/N=C/c1ccc2ccccc2c1 | / | . | . | . | 8.2 | . | . | . | .
CCOc1ccc(C(=O)Nc2cccc(-c3nc4cccnc4o3)c2)cc1Cl | / | . | / | . | 1.0 | . | . | . | .
CCOC(=O)N[C@H](C(=O)N1CCC[C@H]1C(=O)NCc1ccccc1)C(C)C | / | / | . | / | / | / | / | / | /
COc1ccc(-c2nnc(NC(=O)c3ccc4c(c3)OCCO4)o2)cc1 | / | . | . | . | . | / | / | / | /
Cc1c(/C=N/O)c2ccccn2c1C(=O)c1ccc(F)cc1 | / | . | . | . | 1.7 | . | . | . | .
COc1ccc(-c2csc(NC(C)c3nc4cc(Cl)c(Cl)cc4n3CCOCCO)n2)cc1 (stereo unspecified) | . | . | . | . | . | / | / | / | /
SMILES | TAG inh | Tb MetRS inh | SMARCA2 act | AHR act | Efflux pump mplx | Yeast cmpd fluor | CaMdr1 efflux inh | CaCdr2 efflux inh | CaCdr1 efflux inh
CCS(=O)(=O)c1ccc(O)c(NC(=O)COc2ccc(C)cc2)c1 | / | . | . | . | . | / | / | / | /
CCOC(=O)N1CCN(C(=O)COc2cccc3c2CCN(Cc2ccccc2F)C3=O)CC1 | / | . | . | . | 2.7 | . | . | . | .
c1ccc(CCNc2nc3ccccc3n3nnnc23)cc1 | . | . | . | . | . | / | / | / | /
O=C(N/N=C/c1ccc([N+](=O)[O-])o1)c1cc2ccccc2o1 | . | . | . | . | . | / | / | / | /
COc1cccc(C(=O)n2ccc3ccc(-c4ccc5ccn(Cc6ccc(C#N)cc6)c5c4)cc32)c1 | / | / | . | / | / | / | / | / | /
NC(=O)C1CCN(c2nc(-c3ccccc3F)cs2)CC1 | . | . | . | . | 7.5 | . | . | . | .
CCCCc1c(-c2ccccc2OC)ncn1Cc1cccc(F)c1 | / | / | . | / | / | / | / | / | /
Cn1c(=O)c(=O)n(C)c2cc(S(=O)(=O)N3CCN(CCO)CC3)ccc21 | / | / | . | / | / | / | / | / | /
CC(C)C[C@@H]1COc2cccc(N3CCCC3)c2S(=O)(=O)N1C | / | / | . | / | / | / | / | / | /
O=S(=O)(Nc1nc2ccccc2nc1N1CCc2ccccc2C1)c1ccc(Br)cc1 | / | . | . | . | . | / | / | / | /
O=Cc1ccc(-n2cncn2)cc1 | / | . | . | . | 1.0 | . | . | . | .
O=C(COC(=O)c1ccc(Br)cc1)NCCN1C(=O)CSC1=O | . | . | . | . | . | . | . | . | .
O=C(O)c1cccc(-c2ccc(/C=c3/sc4nc5ccccc5n4c3=O)o2)c1 | . | . | . | . | 3.9 | . | . | 262.1 | .
CCOC(=O)c1nnn(CC(=O)N2N=C(c3ccccc3)CC2c2ccccc2)c1C(=O)OCC (stereo unspecified) | . | . | . | . | . | / | / | / | /
COc1ccc(CCNC(=O)c2ccc(-c3ccc([N+](=O)[O-])cc3Cl)o2)cc1 | / | . | . | . | 6.7 | . | . | . | .
CCN1C(=O)c2cccc3c(S(=O)(=O)N(C(=O)c4cccnc4)c4ccc(OC)cc4)ccc1c23 | / | . | . | . | 13 | . | . | . | .
Cn1c(Cc2ccccc2)nnc1SCC(=O)Nc1ccc(N2CCOCC2)cc1 | / | . | . | . | 1.3 | . | . | . | .
Cc1ccc(Nc2nc(Oc3ccc(OCc4ccccc4)nn3)nc(N3CCOCC3)n2)cc1 | . | . | . | . | 0.7 | . | . | . | .
CCSc1cc(N2CCOCC2)nc(-c2ccc(Cl)cc2)n1 | / | . | . | . | . | . | . | . | .
NS(=O)(=O)c1ccc(NC(=S)N2CCN(c3ccccc3)CC2)cc1 | . | . | . | . | 3.6 | . | . | . | .
N#CCC[C@H]1CC[C@]2(CCCN(Cc3ccccc3)C2)O1 | / | / | . | / | / | / | / | / | /
Cc1ccc(C(=O)OCC(=O)NCCN2C(=O)CSC2=O)cc1 | . | . | . | . | . | . | . | . | .
